Measured values as given in ChEMBL document CHEMBL4715831, “Design and synthesis of 2-((1H-indol-3-yl)thio)-N-phenyl-acetamides as novel dual inhibitors of respiratory syncytial virus and influenza virus A” (Eur J Med Chem, 2020).
pEC50: −log10 of the molar value.

Key:
[1] = Cytotoxicity against HEK293T cells assessed as reduction in cell viability measured after 48 hrs by CCK8 assay; format: cell-based, HEK-293T; settings: human
Outline: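 293T cells treated for 48 h with six compound concentrations from 12.5 to 200 μM, with DMSO-only cells as control. CCK-8 then added for 1 h at 37 °C and OD read at 450 nm. Mean ± SD of three experiments.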

[2] = Cytotoxicity against human HEp-2 cells assessed as reduction in cell viability measured after 48 hrs by MTS assay; format: cell-based
Outline: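 HEp-2 cells plated; after 24 h, compound added and cells incubated 48 h. MTS (2 mg/ml) then added for 3 h at 37 °C in 5% CO2 and absorbance read at 490 nm. Untreated control set as 100%.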

[3] = Safety index, ratio of CC50 for HEK293T cells to EC50 for antiviral activity against Influenza A virus A/WSN/33(H1N1) infected in human HEK293T cells; format: toxicity, cell-based; settings: read-out: Ratio CC50/EC50
[4] = system: Respiratory syncytial virus; assay: Antiviral activity against GFP-fused wild-type RSV subgroup A Long infected in human HEp-2 cells measured 24 to 72 hrs post infection by fluorescence assay; format: functional, cell-based
Outline: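 HEp-2 cells plated, then after 24 h infected with RSV-mGFP using 3-fold serially diluted inocula starting from 3 × 10^4 pfu/well. Compounds came from a 100 mM DMSO stock, diluted as indicated. RFU read at 479/517 nm at 24, 48 and 72 h post-infection, with non-infected cells as background. Mean ± SD of at least three experiments.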

Influenza A virus [5] = assay: Antiviral activity against Influenza A virus A/WSN/33(H1N1) infected in human HEK293T cells measured after 24 hrs by Gaussia luciferase reporter gene method; format: functional, organism-based; settings: A/WSN/1933(H1N1); for pEC50: HEK-293T
Outline: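 HEK293T cells carrying a Gaussia luciferase reporter that is activated by IAV, infected with A/WSN/33 (H1N1) for 1 h at room temperature, then cultured 24 h at 37 °C with serially diluted compound. Supernatant Gluc read with coelenterazine-h (16.7 μM in PBS) as 0.5-s photon counts. Normalized to control set as 100%; ribavirin positive control; three experiments.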

[6] = Safety index, ratio of CC50 for human HEp-2 cells to EC50 for GFP-fused wild-type RSV subgroup A long infected in human HEp-2 cells; format: toxicity, cell-based; settings: read-out: Ratio CC50/EC50
Influenza A virus [7] = assay: Antiviral activity against Influenza A virus A/WSN/33(H1N1) infected in MDCK cells measured after 24 hrs by Gaussia luciferase reporter gene method; format: functional, organism-based; settings: A/WSN/1933(H1N1)
Outline: (§1)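 MDCK cells infected with IAV A/WSN/33 (H1N1) or H3N2 for 1 h at room temperature, then cultured in fresh DMEM with serially diluted compound for 24 h at 37 °C. Gluc activity in the medium read with coelenterazine-h (16.7 μM in PBS). Normalized to control set as 100%; ribavirin positive control; mean ± SD of three experiments.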

[8] = Antiviral activity against H3N2 infected in MDCK cells measured after 24 hrs by Gaussia luciferase reporter gene method; format: functional, cell-based, H3N2 subtype; settings: Influenza A virus; outline: as §1
Influenza A virus [9] = assay: Antiviral activity against Influenza A virus A/WSN/33(H1N1) infected in HEK293T cells assessed as relative fluorescence intensity at 20 uM pretreated for 2 hrs followed by viral infection and measured after 24 hrs by Gaussia luciferase reporter gene method; format: functional, A/WSN/1933(H1N1); settings: time 26 hrs
Outline: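 Time-of-addition assay: compound at 20 μM added before infection or at infection (0 h) in HEK293T-Gluc cells infected with A/WSN/33 (H1N1). Supernatant Gaussia luciferase measured after 24 h with coelenterazine-h. Values normalized to the DMSO control, set as 100%; ribavirin positive control. Mean ± SD, three independent experiments.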

[10] = system: Respiratory syncytial virus; assay: Antiviral activity against GFP-fused wild-type RSV subgroup A Long infected in human HEp-2 cells assessed as relative fluorescence intensity at 20 uM pretreated for 1 hr followed by viral infection measured 24 to 72 hrs post infection by fluorescence assay; format: functional, Respiratory syncytial virus type A; settings: time 24-73 hrs
Outline: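 HEp-2 cells exposed to compound at 20 μM 1 h before RSV-mGFP infection (−1 h). GFP fluorescence read at 479/517 nm at 24, 48 and 72 h post-infection. Signal normalized to the DMSO control, set as 1; ribavirin was the positive control. Mean ± SD, three independent experiments.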

Influenza A virus [11] = assay: Antiviral activity against Influenza A virus A/WSN/33(H1N1) infected in human HEK293T cells assessed as inhibition of viral replication at 10 uM measured after 24 hrs by Gaussia luciferase reporter gene method relative to control; format: functional; settings: A/WSN/1933(H1N1), HEK-293T

| Structure (SMILES) | CC50 at 48 h [1] | CC50 at 48 h [2] | selectivity ratio [3] | pEC50 [4] | pEC50 (Influenza A virus [5]) | selectivity ratio [6] | pEC50 (Influenza A virus [7]) | pEC50 [8] | RFU (Influenza A virus [9]) | RFU [10] | Activity [4] | inhibition at 10 µM (Influenza A virus [11]) | Activity (Influenza A virus [5]) |
| --- | --- | --- | --- | --- | --- | --- | --- | --- | --- | --- | --- | --- | --- |
| Cn1cc(SCC(=O)Nc2cccc(Cl)c2Cl)c2ccccc21 | > 100 µM | > 1000 µM | > 7.26 | < 3.89 | 4.86 | – | – | – | – | – | – | – | – |
| Cn1cc(S(=O)(=O)CC(=O)Nc2ccc(Cl)cc2Cl)c2ccccc21 | > 100 µM | > 1000 µM | > 2.97 | < 3.89 | 4.47 | – | – | – | – | – | – | – | – |
| Cn1cc(SCC(=O)Nc2ccc(Cl)cc2)c2ccccc21 | > 100 µM | 31.4 µM | > 10.2 | < 3.89 | 5.01 | – | – | – | – | – | – | – | – |
| Cn1cc(S(=O)(=O)CC(=O)Nc2cc(Cl)ccc2Cl)c2ccccc21 | > 100 µM | > 1000 µM | > 6.72 | < 3.89 | 4.74 | – | – | – | – | – | – | – | – |
| CCOc1ccccc1NC(=O)CSc1c[nH]c2cc(OC)ccc12 | 88.2 µM | 35.2 µM | 15.4 | 4.64 | 5.35 | 1.53 | – | – | – | – | – | – | – |
| Cn1cc(SCC(=O)Nc2ccccc2Cl)c2ccccc21 | > 100 µM | > 1000 µM | > 3.59 | < 3.89 | 4.55 | – | – | – | – | – | – | – | – |
| Cn1cc([S+]([O-])CC(=O)Nc2ccccc2Cl)c2ccccc21 (stereo unspecified) | > 100 µM | 97.4 µM | > 3.36 | 4.91 | 4.53 | 7.89 | – | – | – | – | – | – | – |
| NC(=O)c1ncn([C@@H]2O[C@H](CO)[C@@H](O)[C@H]2O)n1 [RIBAVIRIN] | > 100 µM | 274 µM | > 3.99 | 4.80 | 4.60 | 17.3 | 4.80 | 4.69 | 0.67 | 0.04 | – | – | – |
| O=C(CSc1c[nH]c2ncccc12)Nc1ccc(Cl)c(Cl)c1 | > 100 µM | > 256 µM | > 3.1 | < 3.89 | 4.50 | – | – | – | – | – | – | – | – |
| CCOc1ccccc1NC(=O)CSc1c[nH]c2c(Cl)cccc12 | > 100 µM | 262 µM | > 57.5 | 5.35 | 5.76 | 58.8 | 5.36 | 5.74 | – | – | – | – | – |
| CCOc1ccccc1NC(=O)CSc1c[nH]c2c(OC)cccc12 | > 100 µM | 0.61 µM | > 8.24 | 6.37 | 4.91 | 1.42 | – | – | – | – | Dose-dependent effect | – | – |
| Cn1cc([S+]([O-])CC(=O)Nc2ccc(Cl)cc2)c2ccccc21 (stereo unspecified) | > 100 µM | 61.9 µM | > 10 | < 3.89 | 5.00 | – | – | – | – | – | – | – | – |
| CCOc1ccccc1NC(=O)CSc1c[nH]c2ncccc12 | > 100 µM | > 1000 µM | > 3.21 | < 3.89 | 4.50 | – | – | – | – | – | – | – | – |
| O=C(CSc1c[nH]c2cccc(Cl)c12)Nc1ccc(Cl)c(Cl)c1 | 34.7 µM | 27.7 µM | 5.95 | 4.60 | 5.24 | 1.09 | – | – | – | – | – | – | – |
| COc1ccc2[nH]cc(SCC(=O)Nc3ccc(Cl)c(Cl)c3)c2c1 | 61.8 µM | 46.4 µM | 4.19 | 4.78 | 4.81 | 2.79 | – | – | – | – | – | – | – |
| COc1ccc2c(SCC(=O)Nc3ccc(Cl)c(Cl)c3)c[nH]c2c1 | 78.4 µM | 42.7 µM | 5 | 5.24 | 4.80 | 7.16 | – | – | – | – | Dose-dependent effect | – | – |

| Structure (SMILES) | CC50 at 48 h [1] | CC50 at 48 h [2] | selectivity ratio [3] | pEC50 [4] | pEC50 (Influenza A virus [5]) | selectivity ratio [6] | pEC50 (Influenza A virus [7]) | pEC50 [8] | RFU (Influenza A virus [9]) | RFU [10] | Activity [4] | inhibition at 10 µM (Influenza A virus [11]) | Activity (Influenza A virus [5]) |
| --- | --- | --- | --- | --- | --- | --- | --- | --- | --- | --- | --- | --- | --- |
| Cn1cc(SCC(=O)Nc2cccc(Cl)c2)c2ccccc21 | > 100 µM | 18.9 µM | > 10 | 4.62 | 5.00 | 0.79 | – | – | – | – | – | – | – |
| CCOc1ccccc1NC(=O)CSc1c[nH]c2ccc(Cl)cc12 | 37.6 µM | 204 µM | 8.97 | 4.74 | 5.38 | 11.3 | – | – | – | – | – | – | – |
| O=C(CSc1c[nH]c2c(Cl)cccc12)Nc1ccc(Cl)c(Cl)c1 | 49.1 µM | 32.8 µM | 4.69 | 4.74 | 4.98 | 1.81 | – | – | – | – | – | – | – |
| COc1cccc2[nH]cc(SCC(=O)Nc3ccc(Cl)c(Cl)c3)c12 | > 100 µM | > 256 µM | > 6.61 | < 3.89 | 4.82 | – | – | – | – | – | – | – | – |
| O=C(CSc1c[nH]c2ccc(Cl)cc12)Nc1ccc(Cl)c(Cl)c1 | 42.7 µM | 35.2 µM | 5.53 | 5.00 | 5.12 | 3.54 | – | – | – | – | – | – | – |
| Cn1cc(SCC(=O)Nc2cc(Cl)ccc2Cl)c2ccccc21 | > 100 µM | 76.9 µM | > 6.38 | < 3.89 | 4.80 | – | – | – | – | – | – | – | – |
| Cn1cc(S(=O)(=O)CC(=O)Nc2cccc(Cl)c2Cl)c2ccccc21 | > 100 µM | 275 µM | > 2.75 | 4.70 | 4.44 | 13.8 | – | – | – | – | – | – | – |
| Cn1cc(SCC(=O)Nc2ccc(Cl)cc2Cl)c2ccccc21 | > 100 µM | > 1000 µM | > 8.38 | < 3.89 | 4.92 | – | – | – | – | – | – | – | – |
| Cn1cc(SCC(=O)Nc2ccc(Cl)c(Cl)c2)c2ccccc21 | > 100 µM | 30.5 µM | > 156 | 4.90 | 6.19 | 2.45 | – | – | – | – | – | > 85% | – |
| Cn1cc(SCC(=O)Nc2c(Cl)cccc2Cl)c2ccccc21 | > 100 µM | 23.7 µM | > 28.6 | 4.76 | 5.46 | 1.37 | 5.76 | 5.82 | – | – | – | > 85% | Dose-dependent effect |
| COc1cccc2c(SCC(=O)Nc3ccc(Cl)c(Cl)c3)c[nH]c12 | > 100 µM | 39.5 µM | > 7.21 | 4.76 | 4.86 | 2.28 | – | – | – | – | – | – | – |
| CCOc1ccccc1NC(=O)CSc1c[nH]c2cccc(Cl)c12 | 25.2 µM | 7.15 µM | > 41 | 5.61 | 6.24 | 2.92 | 5.57 | 5.63 | – | – | Dose-dependent effect | – | Dose-dependent effect |
| CCOc1ccccc1NC(=O)CSc1c[nH]c2cccc(OC)c12 | > 100 µM | 220 µM | > 8.8 | 4.91 | 4.95 | 17.9 | – | – | – | – | – | – | – |
| O=C(CSc1c[nH]c2cc(Cl)ccc12)Nc1ccc(Cl)c(Cl)c1 | 67.8 µM | 27.8 µM | 9.16 | 4.86 | 5.13 | 1.99 | – | – | – | – | – | – | – |
| Cn1cc([S+]([O-])CC(=O)Nc2cccc(Cl)c2)c2ccccc21 (stereo unspecified) | > 100 µM | > 1000 µM | > 2.55 | < 3.89 | 4.41 | – | – | – | – | – | – | – | – |
